Source: ChEMBL document CHEMBL3227943, “Synthesis and mutagenicity of 5,11-dimethylchrysene and some methyl-oxidized derivatives of 5-methylchrysene” (J Med Chem, 1979)

Key:
Salmonella typhimurium [1] = test: Mutagenic activity in Salmonella typhimurium TA 100 at 5 to 100 ug by Ames test in presence of Fischer-344 rat liver S9 fraction; assay type: toxicity, organism-based, Salmonella enterica subsp. enterica serovar Typhimurium
Method in brief: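 TA100 plate-incorporation assay: compound in 50 µL Me₂SO, 0.1 mL overnight broth culture, 200 µL S-9 mix and 2 mL top agar (45 °C), poured on minimal glucose agar. S-9 from Aroclor 1254-induced rats (500 mg/kg, 5 days earlier); mix per mL: 100 µmol K phosphate pH 7.4, 8 µmol MgCl₂, 5 µmol G6P, 4 µmol NADP⁺. His⁺ revertants/plate, mean of four trials.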

Salmonella typhimurium [2] = test: Toxicity in Salmonella typhimurium TA 100 at 5 to 100 ug in presence of Fischer-344 rat liver S9 fraction; assay type: organism-based, Salmonella enterica subsp. enterica serovar Typhimurium
Method in brief: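 Percent survivors were measured with diluted TA100 broth culture under the same S-9 plating conditions as the mutagenicity assay, except that excess histidine was added to the top agar.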

Salmonella typhimurium [3] = test: Mutagenic activity in Salmonella typhimurium TA 100 at 5 to 100 ug by Ames test in presence of Fischer-344 rat liver S9 fraction relative to 5-methylchrysene
Salmonella typhimurium [4] = test: Mutagenic activity in Salmonella typhimurium TA 100 at 5 to 100 ug by Ames test in absence of Fischer-344 rat liver S9 fraction; assay type: toxicity, organism-based, Salmonella enterica subsp. enterica serovar Typhimurium; conditions: in vivo
Salmonella typhimurium [5] = test: Mutagenic activity in Salmonella typhimurium TA 100 at 50 ug by Ames test in absence of Fischer-344 rat liver S9 fraction; assay type: toxicity, organism-based, Salmonella enterica subsp. enterica serovar Typhimurium; conditions: in vivo

SMILES	Activity (Salmonella typhimurium [1])	Activity (Salmonella typhimurium [2])	Activity (Salmonella typhimurium [3])	Activity (Salmonella typhimurium [4])	Activity (Salmonella typhimurium [5])
Cc1cc2ccccc2c2ccc3ccccc3c12	Toxic	Non-toxic	–	–	–
Cc1cc2ccccc2c2c(C)cc3ccccc3c12	Toxic	Non-toxic	–	–	–
OCc1cc2ccccc2c2ccc3ccccc3c12	–	Non-toxic	Non-toxic	–	–
CC(=O)OCc1cc2ccccc2c2ccc3ccccc3c12	–	Non-toxic	Non-toxic	–	–
COC(=O)c1cc2ccccc2c2ccc3ccccc3c12	–	Non-toxic	Non-toxic	–	–
OCc1cc2ccccc2c2ccc3c(c12)CCCC3	–	Non-toxic	Non-toxic	–	–
COC(=O)c1cc2ccccc2c2ccc3c(c12)CCCC3	–	Non-toxic	Non-toxic	–	–
O=c1oc2cccc3ccc4c5ccccc5cc1c4c32	Toxic	Non-toxic	–	Non-toxic	–
Cc1cc2ccccc2c2ccc3c(c12)C=CC(O)C3O (stereo not drawn)	–	–	–	–	Toxic
